OXTR agonist – human OXTR agonism | P30559 | CHO-OTR cells, Fluo-8 calcium fluorescence; normalized: DMSO 0%, oxytocin 100% | activation, % at 3 µM | 320,000 compounds, 0.32% hits | AID 2435;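 active = activation above the mean of all tested compounds plus 3 SD, cutoff set per screening run, cut at about 20% in these data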;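 also: peak over basal fluorescence ratio from a 100 s FLIPR kinetic read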
Target sequence (P30559 whole entry, looked up): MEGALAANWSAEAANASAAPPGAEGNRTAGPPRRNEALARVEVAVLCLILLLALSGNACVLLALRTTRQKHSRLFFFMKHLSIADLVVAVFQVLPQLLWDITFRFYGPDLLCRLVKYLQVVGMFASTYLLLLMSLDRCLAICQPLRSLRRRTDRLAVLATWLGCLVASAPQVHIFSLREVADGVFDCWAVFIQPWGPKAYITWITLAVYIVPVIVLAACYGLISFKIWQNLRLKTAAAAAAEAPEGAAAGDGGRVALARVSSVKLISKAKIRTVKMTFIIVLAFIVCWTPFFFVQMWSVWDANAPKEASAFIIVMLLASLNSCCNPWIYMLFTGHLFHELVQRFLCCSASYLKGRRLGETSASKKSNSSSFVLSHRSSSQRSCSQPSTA
TAAR1 ag – human TAAR1 agonism; Q96RJ0; CHO RD-HGA16 TAAR1, Fluo-8 calcium fluorescence; vehicle wells 0%, saturating PEA agonist 100%; activation, % at 3 µM; 360,000 compounds, 0.99% hits; AID 624467;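 active = activation above the mean activation of all test compounds in the run plus 3 SD, cut at about 38% in these data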
Target sequence (Q96RJ0 whole entry, looked up): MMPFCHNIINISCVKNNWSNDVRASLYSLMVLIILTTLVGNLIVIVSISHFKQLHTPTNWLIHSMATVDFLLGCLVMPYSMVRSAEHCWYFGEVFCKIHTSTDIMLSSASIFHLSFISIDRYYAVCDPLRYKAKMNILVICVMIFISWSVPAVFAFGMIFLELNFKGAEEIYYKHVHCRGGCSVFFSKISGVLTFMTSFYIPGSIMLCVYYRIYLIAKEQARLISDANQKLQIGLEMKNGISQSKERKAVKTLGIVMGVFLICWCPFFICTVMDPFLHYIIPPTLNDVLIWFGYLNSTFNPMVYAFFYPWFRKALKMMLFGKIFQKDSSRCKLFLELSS
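System: CHO RD-HGA16 cells carrying human TAAR1 plus Gα16; Incubation: 17-24 h seeding, 75 min 37 °C dye, 30 min RT; Measured by: Fluo-8 fluorescence, 5 s baseline then 140 s kinetic read; Control set: DMSO and PEA EC100; Replication: single well for each compound.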
V1R ag counter – activates human V1a receptor in oxytocin agonist counter-screen; P37288; CHO-V1R cells, Fluo-8 calcium fluorescence, agonist mode; 0% DMSO, 100% 3 nM vasopressin; activation, % at 3 µM; 320,000 compounds, 0.25% hits;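 active = activation above the mean activation of all tested compounds plus 3 SD, per screening run, cut at about 20% in these data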;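 also: signal is peak over basal fluorescence ratio across a 100 second FLIPR read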
OXTR potentiator – potentiates the human oxytocin receptor response. 320,000 compounds, 0.061% hits. CHO-OTR cells, Fluo-8 calcium fluorescence, potentiator mode; 0% = oxytocin EC15, 100% = EC100. activation, % at 3 µM. P30559;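 active = activation above that plate's cutoff, the mean activation of tested compounds plus 3 SD, cut at about 6.6% in these data, passing the limit was not always enough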;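 also: 100% uses oxytocin at 75 nM as the full agonist control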
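Material: human OTR in CHO cells. Compound: 3.0 µM, one dose. Timing: compound 6 min at room temperature before oxytocin, 100 s read. Evaluation: % activation of max/min ratio relative to oxytocin controls. Replication: single well per compound, singlicate. Signal: Fluo-8 calcium dye fluorescence.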
TAAR1 antagonist – human TAAR1 antagonism; Q96RJ0; CHO RD-HGA16 TAAR1, Fluo-8 calcium fluorescence, antagonist; inhibition, % at 3 µM; 360,000 compounds, 1.5% hits;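 active = inhibition above a per-plate cutoff, the mean inhibition of test compounds on that plate plus 3 SD, cut at about 49% in these data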;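 also: 0% = DMSO plus EC80 beta-PEA response and 100% = DMSO alone without agonist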
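Test system: CHO RD-HGA16 cells bearing hTAAR1 | Reagent: β-PEA, EC80 | Compound dosing: 3 µM, single point | Schedule: Dye loading 75 min at 37 °C, then 30 min room temperature | Signal: Calcium fluorescence with Fluo-8 | Evaluation: Percent inhibition of PEA-evoked calcium signal, max/basal emission ratio | Control set: DMSO-only wells and EC80 β-PEA-stimulated wells | Repeats: Singlicate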
nonsel antag count – nonselective antagonism, TAAR1 counter-screen. inhibition, % at 3 µM. shares compounds with TAAR1 antagonist. counterscreen cell line, calcium fluorescence, antagonist mode. 2,400 compounds, 77% hits; in the data active = inhibition above about 22%;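 also: CHO-Ga16 host cells stimulated with ATP at an EC80 level; 0% = agonist EC80 plus vehicle and 100% = vehicle without agonist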
TAAR1 antag conf – human TAAR1 antagonism, confirmed. inhibition, % at 3 µM. TAAR1-expressing cells, fluorescence antagonist read-out. shares compounds with TAAR1 antagonist. 2,400 compounds, 40% hits; in the data active = inhibition above about 49%;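 also: CHO-Ga16 host cells challenged with agonist PEA near its EC80; 0% = agonist at EC80 plus vehicle and 100% = vehicle with no agonist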
Ga16 ag counter – nonselective Ga16 agonism, counter-screen | shares compounds with TAAR1 antagonist | AID 651953 | 2,400 compounds, 18% hits | Ga16-expressing cells, calcium fluorescence, agonist counterscreen | activation, % at 3 µM; in the data active = activation above about 12%;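 also: 0% = vehicle wells and 100% = saturating stimulus response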
TAAR1 ag count – activates human TAAR1 in antagonist counter-screen | shares compounds with TAAR1 antagonist | hTAAR1 cell line, fluorescence activation, agonist mode | activation, % at 3 µM | 2,400 compounds, 2% hits; in the data active = activation above about 37%;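 also: CHO cells stably expressing TAAR1 with calcium dye readout; 0% = DMSO vehicle and 100% = full agonist response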
* = called active by the depositor; x = no result given. This is a sample that favours compounds with a hit; in the whole collection about 2.3% have one here.

SMILES | OXTR agonist | TAAR1 ag | V1R ag counter | OXTR potentiator | TAAR1 antagonist | nonsel antag count | TAAR1 antag conf | Ga16 ag counter | TAAR1 ag count
Cc1ccccc1OCCC(=O)OCC(=O)Nc1ccc(C)c(S(=O)(=O)N2CCCCC2)c1 | x | 5 | x | x | 32 | x | x | x | x
COc1ccccc1NC(=O)Nc1nc(CC(=O)N2CCN(c3ccccc3OC)CC2)cs1 | 0 | 21 | 4 | -16 | 69* | 35* | 54* | 11 | 8
O=C1CN(C(=O)COC(=O)c2cccs2)c2ccccc2N1 | 1 | 1 | 1 | -3 | 61* | 12 | 1 | 2 | 2
FC(F)Oc1ccc(-c2csc(=Nc3cccnc3)n2CC2CCCO2)cc1 (configuration not stated) | 5 | 13 | 7 | -10 | 57* | 37* | 44 | 8 | 6
C[C@H](CO)N1C[C@H](C)[C@@H](CN(C)S(=O)(=O)c2ccccc2F)OCc2cnnn2CCCC1=O | x | 2 | x | x | 9 | x | x | x | x
COCCCN1C(=O)/C(=C/c2ccc(CNS(=O)(=O)c3ccccc3)o2)C(C(=O)OC)=C1C | 1 | 4 | 1 | -23 | -8 | x | x | x | x
CC(C)C[C@@H]1COc2cc(NCCCN3CCOCC3)ccc2S(=O)(=O)N1 | x | 9 | x | x | -7 | x | x | x | x
OC1(c2ccc(F)cc2)CSC(=Nc2cccnc2)N1Cc1ccco1 (configuration not stated) | -3 | 2 | 2 | -15 | 18 | x | x | x | x
CC1Nc2ncnc(N3CCN(c4ccccc4)CC3)c2N(Cc2ccc(Br)cc2)C1=O (configuration not stated) | 0 | 29 | 0 | -13 | 57* | 18 | 36 | 8 | 7
N#CC1(NC(=O)COC(=O)Cc2c[nH]c3ccccc23)CCCCC1 | x | 7 | x | x | 6 | x | x | x | x
COc1cc2oc3ccc(C#Cc4ccc(N)cc4)cc3c(=O)c2cc1OC | -1 | 12 | 0 | -16 | 56* | 25* | 31 | 3 | 0
CCCCc1ccc(S(=O)(=O)NC(=O)C2(C)CCN2C(=O)c2cccc(F)c2)cc1 (configuration not stated) | x | 2 | x | x | -22 | x | x | x | x
Cc1cc(C)nc(NS(=O)(=O)c2ccc(NC(=O)c3cc(-c4ccccc4)nc4ccccc34)cc2)n1 | 0 | 5 | 1 | -2 | 6 | x | x | x | x
CCc1nc2ccc(C(=O)N3CCN(C(=O)c4ccco4)CC3)cn2c1N(CC)CCOC | x | 1 | x | x | -18 | x | x | x | x
CN(C)CCN(C(=O)/C=C/c1cccs1)c1nc2c(F)cc(F)cc2s1 | 0 | 32 | 0 | -7 | 56* | 15 | 16 | 4 | 9
CCOc1ccc(-n2c(C)cc(/C=N\NC(=O)CC(=O)NC3CCCCC3)c2C)cc1 | 0 | 0 | 2 | -8 | 57* | 25* | 47 | 5 | -1
COc1cc(CNCCO)cc(Br)c1OCc1ccccc1Cl | 10 | 37 | 10 | -5 | 2 | x | x | x | x
OC(c1ccc(-c2ccccc2)cc1)c1ncc(-c2cccc(F)c2)[nH]1 (configuration not stated) | x | 1 | x | x | 5 | x | x | x | x
Cc1nn(C)c(Cl)c1CN1CCC(CO)(CCOc2ccccc2)CC1 | 3 | 2 | 4 | 4 | -17 | x | x | x | x
COc1cccc(NC(=O)CN(C)C(=O)c2cc(-c3ccccc3)nc3ccccc23)c1 | -1 | 12 | 0 | -7 | 70* | 34* | 51* | 9 | 7
O=C(N/N=C/c1ccc2ncccc2c1)c1cc(-c2cccs2)nc2ccccc12 | -1 | 3 | 0 | 2 | 57* | 27* | 44 | 5 | 15
CC(C)C[C@H]1CN=C(Nc2ccccc2)N1CCC1CCCC1 | 3 | 25 | 0 | -4 | -6 | x | x | x | x
O=C(CC1C(=O)NCCN1Cc1ccccc1C(F)(F)F)NCCn1cccn1 (configuration not stated) | 0 | 2 | 0 | 2 | 1 | x | x | x | x
COc1ccc2sc(-c3ccc(S(C)(=O)=O)cc3)c(C(=O)NCCCN3CCCC3=O)c2c1 | 0 | 15 | 0 | 9 | 49* | 31* | 43 | 7 | 6
COc1ccc(-c2csc(NC(=O)CN3C(=O)C4CCCCC4C3=O)n2)cc1OC (configuration not stated) | 3 | 17 | 5 | -13 | 52* | 24* | 36 | 13* | 16
SMILES | OXTR agonist | TAAR1 ag | V1R ag counter | OXTR potentiator | TAAR1 antagonist | nonsel antag count | TAAR1 antag conf | Ga16 ag counter | TAAR1 ag count
O=C(COC(=O)/C=C/c1ccc(Cl)cc1)NCc1cccs1 | x | 3 | x | x | 3 | x | x | x | x
CC1(c2nnnn2Cc2ccccc2)CCC(=O)N1Cc1ccc(F)cc1 (configuration not stated) | x | -1 | x | x | 10 | x | x | x | x
O=C(Nc1nc(-c2ccccn2)cs1)C1COc2ccccc2O1 (configuration not stated) | 0 | 8 | 3 | -6 | 105* | 22* | 33 | 6 | 3
COc1ccc(C2CC(=O)C(c3ccccc3C)=CN2Cc2ccccc2)cc1 (configuration not stated) | x | 7 | x | x | 56* | 21 | 36 | 4 | 3
COc1ccc(-n2cc(-c3ccccc3)c3c(NN4CCOCC4)ncnc32)cc1 | 3 | 15 | 3 | -8 | 56* | 25* | 40 | 11 | 14
Brc1ccc(CSc2ccc3nnc(-c4cccnc4)n3n2)cc1 | -1 | 7 | 3 | -4 | 60* | 25* | 39 | 9 | 13
Cc1c(NC(=O)c2cc(-c3ccccc3)nc3ccccc23)c(=O)n(-c2ccccc2)n1C | -1 | 14 | -1 | -10 | 59* | 28* | 50* | 10 | 10
O=C(O)c1ccc2c(c1)C(=O)N(c1cccc(S(=O)(=O)Nc3cccc(C(F)(F)F)c3)c1)C2=O | 0 | 0 | 1 | -14 | -7 | x | x | x | x
Cc1ccc2c(c1)N(CC(=O)Nc1c(C)cccc1C)C(=O)c1cccnc1O2 | 0 | 3 | 1 | -7 | -23 | x | x | x | x
O=C(/C=C1\C(=O)Nc2ccccc21)/C=C1\C(=O)Nc2ccccc21 | x | 34 | x | x | 60* | 35* | 36 | 8 | 24
O=C(Oc1cccc(Nc2ncnc3ccccc23)c1)c1cccnc1 | 9 | 11 | 9 | -28 | 31 | x | x | x | x
CCOc1cc(C(=S)N2CCOCC2)ccc1OC(=O)c1cccc(C)c1 | -2 | 9 | 0 | -9 | 66* | 31* | 48 | 5 | 1
O=C1C(=Cc2cccs2)C(=O)c2ccccc21 | -3 | -3 | 0 | -3 | 104* | 4 | 0 | -1 | 4
CO[C@@H]1[C@H](O)CC[C@]2(O)CN(c3ccc(F)cc3)[C@](C)([C@H](O)CC=C(C)C)[C@@H]12 | x | 4 | x | x | -22 | x | x | x | x
NC(=O)c1nsc(C(=O)N(c2ccccc2)C(C(=O)NC2CCCCC2)c2ccc(O)cc2)c1N (configuration not stated) | -1 | 6 | 1 | -28 | 64* | 25* | 40 | 6 | 8
